Data reported in PMC5656813 (Arthritis & Rheumatology (Hoboken, N.j.), 2017).

Legend:
RA patients = test: Study 2, treatment‐emergent adverse events; format: in vivo, human
Method in brief: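 Both double-blind, placebo-controlled trials in RA patients on stable MTX. Oral capsules daily for 4 weeks, with 7–10-day follow-up: 200 mg once daily or 100 mg twice daily (study 1); 30, 75, 150 or 300 mg once daily (study 2). At every visit: AEs, vital signs, hematology, serum biochemistry, coagulation and urinalysis. EKG at baseline and follow-up, plus week 4 in study 1. Safety population, descriptive treatment-emergent AE summaries.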

[1] = system: VCAM‐1, ICAM‐1, MMP‐3, haptoglobin, IL‐18, YKL‐40; test: Study 2, PD marker proteins in plasma; format: in vivo, human; details: 75, 150, or 300 mg, after 4 weeks
Method in brief: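 Plasma taken at baseline and week 4 from all study 2 participants. Dosed once daily for 4 weeks. YKL-40 measured by ELISA; VCAM-1, ICAM-1, MMP-3, haptoglobin and IL-18 quantified by a second technology at a service laboratory. Each patient normalized to own baseline, expressed as percent change. Mean ± SEM; Kruskal-Wallis test with Dunn's post hoc test.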

[2] = cited from earlier work

O=C(Nc1nc2cccc(-c3ccc(CN4CCS(=O)(=O)CC4)cc3)n2n1)C1CC1 [Filgotinib]
treatment-related TEAE: Abdominal discomfort (RA patients; 30 mg once daily): 0 number (%) of patients | treatment-related TEAE: Abdominal pain, upper (RA patients; 30 mg once daily): 0 number (%) of patients | treatment-related TEAE: Aspartate aminotransferase increased (RA patients; 30 mg once daily): 1 (5.9) number (%) of patients | treatment-related TEAE: Blood amylase increased (RA patients; 30 mg once daily): 0 number (%) of patients | treatment-related TEAE: Blood and lymphatic system disorders (RA patients; 30 mg once daily): 0 number (%) of patients | treatment-related TEAE: Blood triglycerides increased (RA patients; 30 mg once daily): 1 (5.9) number (%) of patients | treatment-related TEAE: Cystitis, noninfectious (RA patients; 30 mg once daily): 0 number (%) of patients | treatment-related TEAE: Duodenogastric reflux (RA patients; 30 mg once daily): 0 number (%) of patients | treatment-related TEAE: Ear and labyrinth disorders (RA patients; 30 mg once daily): 0 number (%) of patients | treatment-related TEAE: Gastrointestinal disorders (RA patients; 30 mg once daily): 1 (5.9) number (%) of patients | treatment-related TEAE: Gastrointestinal pain (RA patients; 30 mg once daily): 0 number (%) of patients | treatment-related TEAE: General disorders and administration site reactions (RA patients; 30 mg once daily): 0 number (%) of patients | treatment-related TEAE: Gingival bleeding (RA patients; 30 mg once daily): 0 number (%) of patients | treatment-related TEAE: Infections and infestations (RA patients; 30 mg once daily): 0 number (%) of patients | treatment-related TEAE: Laboratory findings (RA patients; 30 mg once daily): 2 (11.8) number (%) of patients | treatment-related TEAE: Lipase increased (RA patients; 30 mg once daily): 0 number (%) of patients | treatment-related TEAE: Musculoskeletal and connective tissue disorders (RA patients; 30 mg once daily): 0 number (%) of patients | treatment-related TEAE: Nervous system disorders (RA patients; 30 mg once daily): 0 number (%) of patients | treatment-related TEAE: Renal and urinary disorders (RA patients; 30 mg once daily): 0 number (%) of patients | treatment-related TEAE: Abdominal discomfort (RA patients; 75 mg once daily): 0 number (%) of patients | treatment-related TEAE: Abdominal pain, upper (RA patients; 75 mg once daily): 0 number (%) of patients | treatment-related TEAE: Aspartate aminotransferase increased (RA patients; 75 mg once daily): 0 number (%) of patients | treatment-related TEAE: Blood amylase increased (RA patients; 75 mg once daily): 0 number (%) of patients | treatment-related TEAE: Blood and lymphatic system disorders (RA patients; 75 mg once daily): 1 (4.5) number (%) of patients | treatment-related TEAE: Blood triglycerides increased (RA patients; 75 mg once daily): 0 number (%) of patients | treatment-related TEAE: Cystitis, noninfectious (RA patients; 75 mg once daily): 0 number (%) of patients | treatment-related TEAE: Duodenogastric reflux (RA patients; 75 mg once daily): 1 (4.5) number (%) of patients | treatment-related TEAE: Ear and labyrinth disorders (RA patients; 75 mg once daily): 0 number (%) of patients | treatment-related TEAE: Gastrointestinal disorders (RA patients; 75 mg once daily): 2 (9.1) number (%) of patients | treatment-related TEAE: Gastrointestinal pain (RA patients; 75 mg once daily): 0 number (%) of patients | treatment-related TEAE: General disorders and administration site reactions (RA patients; 75 mg once daily): 0 number (%) of patients | treatment-related TEAE: Gingival bleeding (RA patients; 75 mg once daily): 1 (4.5) number (%) of patients | treatment-related TEAE: Infections and infestations (RA patients; 75 mg once daily): 0 number (%) of patients | treatment-related TEAE: Laboratory findings (RA patients; 75 mg once daily): 0 number (%) of patients | treatment-related TEAE: Lipase increased (RA patients; 75 mg once daily): 0 number (%) of patients | treatment-related TEAE: Musculoskeletal and connective tissue disorders (RA patients; 75 mg once daily): 0 number (%) of patients | treatment-related TEAE: Nervous system disorders (RA patients; 75 mg once daily): 0 number (%) of patients | treatment-related TEAE: Renal and urinary disorders (RA patients; 75 mg once daily): 0 number (%) of patients | treatment-related TEAE: Abdominal discomfort (RA patients; 150 mg once daily): 0 number (%) of patients | treatment-related TEAE: Abdominal pain, upper (RA patients; 150 mg once daily): 0 number (%) of patients | treatment-related TEAE: Aspartate aminotransferase increased (RA patients; 150 mg once daily): 0 number (%) of patients | treatment-related TEAE: Blood amylase increased (RA patients; 150 mg once daily): 0 number (%) of patients | treatment-related TEAE: Blood and lymphatic system disorders (RA patients; 150 mg once daily): 0 number (%) of patients | treatment-related TEAE: Blood triglycerides increased (RA patients; 150 mg once daily): 0 number (%) of patients | treatment-related TEAE: Cystitis, noninfectious (RA patients; 150 mg once daily): 0 number (%) of patients | treatment-related TEAE: Duodenogastric reflux (RA patients; 150 mg once daily): 0 number (%) of patients | treatment-related TEAE: Ear and labyrinth disorders (RA patients; 150 mg once daily): 0 number (%) of patients | treatment-related TEAE: Gastrointestinal disorders (RA patients; 150 mg once daily): 1 (6.7) number (%) of patients | treatment-related TEAE: Gastrointestinal pain (RA patients; 150 mg once daily): 0 number (%) of patients | treatment-related TEAE: General disorders and administration site reactions (RA patients; 150 mg once daily): 0 number (%) of patients | treatment-related TEAE: Gingival bleeding (RA patients; 150 mg once daily): 0 number (%) of patients | treatment-related TEAE: Infections and infestations (RA patients; 150 mg once daily): 0 number (%) of patients | treatment-related TEAE: Laboratory findings (RA patients; 150 mg once daily): 0 number (%) of patients | treatment-related TEAE: Lipase increased (RA patients; 150 mg once daily): 0 number (%) of patients | treatment-related TEAE: Musculoskeletal and connective tissue disorders (RA patients; 150 mg once daily): 0 number (%) of patients | treatment-related TEAE: Nervous system disorders (RA patients; 150 mg once daily): 0 number (%) of patients | treatment-related TEAE: Renal and urinary disorders (RA patients; 150 mg once daily): 0 number (%) of patients | treatment-related TEAE: Abdominal discomfort (RA patients; 300 mg once daily): 0 number (%) of patients | treatment-related TEAE: Abdominal pain, upper (RA patients; 300 mg once daily): 0 number (%) of patients | treatment-related TEAE: Aspartate aminotransferase increased (RA patients; 300 mg once daily): 0 number (%) of patients | treatment-related TEAE: Blood amylase increased (RA patients; 300 mg once daily): 0 number (%) of patients | treatment-related TEAE: Blood and lymphatic system disorders (RA patients; 300 mg once daily): 0 number (%) of patients | treatment-related TEAE: Blood triglycerides increased (RA patients; 300 mg once daily): 0 number (%) of patients | treatment-related TEAE: Cystitis, noninfectious (RA patients; 300 mg once daily): 1 (5.0) number (%) of patients | treatment-related TEAE: Duodenogastric reflux (RA patients; 300 mg once daily): 0 number (%) of patients | treatment-related TEAE: Ear and labyrinth disorders (RA patients; 300 mg once daily): 0 number (%) of patients | treatment-related TEAE: Gastrointestinal disorders (RA patients; 300 mg once daily): 2 (10.0) number (%) of patients | treatment-related TEAE: Gastrointestinal pain (RA patients; 300 mg once daily): 1 (5.0) number (%) of patients | treatment-related TEAE: General disorders and administration site reactions (RA patients; 300 mg once daily): 0 number (%) of patients | treatment-related TEAE: Gingival bleeding (RA patients; 300 mg once daily): 0 number (%) of patients | treatment-related TEAE: Laboratory findings (RA patients; 300 mg once daily): 0 number (%) of patients | treatment-related TEAE: Lipase increased (RA patients; 300 mg once daily): 0 number (%) of patients | treatment-related TEAE: Musculoskeletal and connective tissue disorders (RA patients; 300 mg once daily): 0 number (%) of patients | treatment-related TEAE: Nervous system disorders (RA patients; 300 mg once daily): 0 number (%) of patients | treatment-related TEAE: Renal and urinary disorders (RA patients; 300 mg once daily): 1 (5.0) number (%) of patients | effect on levels of circulating PD markers [1]: dose‐dependent effect | PK half‐life [2]: ~7 h
